Experimental findings from ChEMBL document CHEMBL1134363 (J Med Chem, 2001) are described below.

The target in assay [1] is T1, Alpha-2A adrenergic receptor (Homo sapiens, UniProt P08913).
T1 sequence (P08913 whole entry): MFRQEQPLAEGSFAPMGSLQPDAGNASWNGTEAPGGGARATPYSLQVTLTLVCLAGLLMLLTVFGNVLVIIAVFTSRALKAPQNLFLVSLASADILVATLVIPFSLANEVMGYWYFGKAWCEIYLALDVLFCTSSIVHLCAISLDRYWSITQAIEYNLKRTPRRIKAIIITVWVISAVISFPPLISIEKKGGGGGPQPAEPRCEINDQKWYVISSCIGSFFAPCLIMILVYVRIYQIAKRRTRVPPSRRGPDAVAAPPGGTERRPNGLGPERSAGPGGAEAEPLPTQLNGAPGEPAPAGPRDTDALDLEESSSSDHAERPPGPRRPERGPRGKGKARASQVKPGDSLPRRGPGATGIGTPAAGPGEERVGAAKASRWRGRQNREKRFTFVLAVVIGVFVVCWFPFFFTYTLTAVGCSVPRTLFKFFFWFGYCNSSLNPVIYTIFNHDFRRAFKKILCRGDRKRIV
Put plainly: Binding affinity for human alpha-2 adrenergic receptor expressed in CHO cell. It counts as cell-based.

In assay [2] the target is T2, Adrenergic receptor alpha-2 (Rattus norvegicus, UniProt P22086+P19328+P22909).
T2 sequence (P22086 whole entry): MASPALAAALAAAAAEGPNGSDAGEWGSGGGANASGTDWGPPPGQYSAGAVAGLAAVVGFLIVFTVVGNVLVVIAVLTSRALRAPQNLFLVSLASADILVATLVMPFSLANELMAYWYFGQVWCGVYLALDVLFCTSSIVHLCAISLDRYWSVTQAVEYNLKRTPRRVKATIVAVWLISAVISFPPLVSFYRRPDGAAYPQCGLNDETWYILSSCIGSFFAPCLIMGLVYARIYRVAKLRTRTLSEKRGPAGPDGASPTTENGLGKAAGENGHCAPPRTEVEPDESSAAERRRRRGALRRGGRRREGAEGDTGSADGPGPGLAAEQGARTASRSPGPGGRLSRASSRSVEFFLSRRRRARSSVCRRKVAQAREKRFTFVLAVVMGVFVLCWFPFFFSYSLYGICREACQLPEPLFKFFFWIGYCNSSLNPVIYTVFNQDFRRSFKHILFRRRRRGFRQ
T2 sequence (P19328 whole entry): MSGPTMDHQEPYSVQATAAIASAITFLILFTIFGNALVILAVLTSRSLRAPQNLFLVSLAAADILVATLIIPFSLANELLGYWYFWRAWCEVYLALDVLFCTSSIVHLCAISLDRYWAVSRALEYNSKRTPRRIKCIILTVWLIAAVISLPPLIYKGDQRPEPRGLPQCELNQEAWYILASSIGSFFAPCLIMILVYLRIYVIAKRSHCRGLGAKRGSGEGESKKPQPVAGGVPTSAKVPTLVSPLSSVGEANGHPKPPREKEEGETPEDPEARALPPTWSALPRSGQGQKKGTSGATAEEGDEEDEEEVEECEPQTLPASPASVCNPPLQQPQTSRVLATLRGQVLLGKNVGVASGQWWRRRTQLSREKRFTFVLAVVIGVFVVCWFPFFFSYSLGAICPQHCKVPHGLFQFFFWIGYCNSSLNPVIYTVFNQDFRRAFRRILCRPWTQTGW
T2 sequence (P22909 whole entry): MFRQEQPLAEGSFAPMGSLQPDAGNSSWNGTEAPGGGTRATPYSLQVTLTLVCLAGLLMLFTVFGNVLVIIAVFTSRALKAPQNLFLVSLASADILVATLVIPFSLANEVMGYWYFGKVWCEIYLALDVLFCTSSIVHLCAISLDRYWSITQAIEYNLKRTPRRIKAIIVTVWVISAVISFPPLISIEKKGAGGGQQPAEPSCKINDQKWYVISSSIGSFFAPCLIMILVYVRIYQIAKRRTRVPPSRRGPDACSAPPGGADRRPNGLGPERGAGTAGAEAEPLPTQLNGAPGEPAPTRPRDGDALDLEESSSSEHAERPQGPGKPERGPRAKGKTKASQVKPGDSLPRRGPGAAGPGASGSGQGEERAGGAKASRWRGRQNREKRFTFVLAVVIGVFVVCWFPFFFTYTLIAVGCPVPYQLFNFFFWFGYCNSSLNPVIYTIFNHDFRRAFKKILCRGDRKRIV
The assay is described as follows: In vitro binding affinity against alpha-2 adrenergic receptor of rat in presence of [3H]-RX 821002 radioligand. Format: protein assay.

In assay [3] the target is T3, Adrenergic receptor alpha-1 (Rattus norvegicus, UniProt P15823+P23944+P43140).
T3 sequence (P15823 whole entry): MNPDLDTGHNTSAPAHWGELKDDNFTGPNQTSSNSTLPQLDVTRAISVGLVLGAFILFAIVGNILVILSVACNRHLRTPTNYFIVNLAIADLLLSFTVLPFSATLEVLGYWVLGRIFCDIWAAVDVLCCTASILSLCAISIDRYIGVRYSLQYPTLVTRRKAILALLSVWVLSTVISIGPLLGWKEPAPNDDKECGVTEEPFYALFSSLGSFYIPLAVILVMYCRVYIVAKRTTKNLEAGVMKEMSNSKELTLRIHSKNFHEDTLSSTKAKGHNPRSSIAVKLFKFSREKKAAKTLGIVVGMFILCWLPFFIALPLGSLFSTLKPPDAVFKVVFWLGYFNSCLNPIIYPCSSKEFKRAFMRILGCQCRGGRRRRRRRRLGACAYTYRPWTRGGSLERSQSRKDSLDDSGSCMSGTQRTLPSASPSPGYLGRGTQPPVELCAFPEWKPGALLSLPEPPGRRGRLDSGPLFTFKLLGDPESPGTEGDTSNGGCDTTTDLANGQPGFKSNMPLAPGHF
T3 sequence (P23944 whole entry): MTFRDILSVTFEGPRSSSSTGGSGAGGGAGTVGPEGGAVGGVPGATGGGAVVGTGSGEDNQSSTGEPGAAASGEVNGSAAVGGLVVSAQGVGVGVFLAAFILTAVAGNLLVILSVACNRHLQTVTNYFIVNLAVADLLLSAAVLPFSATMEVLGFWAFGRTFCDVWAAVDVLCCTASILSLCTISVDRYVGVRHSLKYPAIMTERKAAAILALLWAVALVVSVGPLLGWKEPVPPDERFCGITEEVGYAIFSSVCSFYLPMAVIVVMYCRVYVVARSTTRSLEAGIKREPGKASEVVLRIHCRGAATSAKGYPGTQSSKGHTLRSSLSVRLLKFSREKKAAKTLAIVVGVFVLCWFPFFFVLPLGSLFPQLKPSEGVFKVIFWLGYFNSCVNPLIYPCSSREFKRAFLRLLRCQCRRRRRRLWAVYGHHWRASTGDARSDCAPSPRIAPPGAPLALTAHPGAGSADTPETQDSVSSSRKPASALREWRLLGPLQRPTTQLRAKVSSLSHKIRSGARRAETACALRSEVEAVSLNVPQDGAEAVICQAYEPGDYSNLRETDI
T3 sequence (P43140 whole entry): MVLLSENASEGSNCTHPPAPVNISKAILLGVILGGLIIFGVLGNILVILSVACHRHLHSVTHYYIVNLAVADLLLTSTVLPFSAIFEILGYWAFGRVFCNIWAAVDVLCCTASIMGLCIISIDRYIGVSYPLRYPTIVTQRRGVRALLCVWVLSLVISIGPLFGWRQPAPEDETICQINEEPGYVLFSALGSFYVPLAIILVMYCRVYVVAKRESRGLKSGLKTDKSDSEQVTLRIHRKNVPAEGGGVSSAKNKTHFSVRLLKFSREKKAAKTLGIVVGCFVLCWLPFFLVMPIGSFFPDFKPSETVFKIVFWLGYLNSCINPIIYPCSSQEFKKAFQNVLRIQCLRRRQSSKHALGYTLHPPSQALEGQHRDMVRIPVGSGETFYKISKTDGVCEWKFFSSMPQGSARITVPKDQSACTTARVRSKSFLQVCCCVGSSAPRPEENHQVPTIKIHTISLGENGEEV
The assay is described as follows: In vitro binding affinity against alpha-1 adrenergic receptor of rat in presence of [3H]-prazosin radioligand. Format: protein assay.

Assay [4] has as its target Sodium-dependent serotonin transporter (Rattus norvegicus, UniProt P31652). The assay is described as follows: In vitro binding affinity was determined against serotonin reuptake site of rat in presence of [3H]paroxetine radioligand.
Assay [5] addresses T4, Alpha-2A adrenergic receptor (Homo sapiens) (UniProt P08913).
T4 sequence (whole entry): T1 sequence (P08913 whole entry)
The assay is described as follows: Antagonistic activity as [35S]GTP gamma-S binding at alpha-2a adrenergic receptor expressed in CHO cells. Format: functional, cell-based. Summed up: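 Membranes (40 μg/mL) from CHO cells stably expressing human α2A receptor, preincubated 30 min at room temperature with drug in 20 mM HEPES pH 7.4, 100 mM NaCl, 3 μM GDP, 3 mM MgCl2; 0.2 nM [35S]GTPγS added, 60 min room temperature, NA 10 μM as agonist. Nonspecific: 10 μM GTPγS. Filtration, scintillation counting; pKB from IC50 corrected for agonist concentration/EC50.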
(Binding of GTPγS marks nucleotide exchange on a G protein.)

The target of assay [6] is Norepinephrine transporter (Rattus norvegicus, UniProt Q9WTR4). Put plainly: In vitro binding affinity was determined against NA (noradrenaline) reuptake site of rat in presence of [3H]nisoxetine radioligand.
Norepinephrine transporter, sequence (Q9WTR4 whole entry): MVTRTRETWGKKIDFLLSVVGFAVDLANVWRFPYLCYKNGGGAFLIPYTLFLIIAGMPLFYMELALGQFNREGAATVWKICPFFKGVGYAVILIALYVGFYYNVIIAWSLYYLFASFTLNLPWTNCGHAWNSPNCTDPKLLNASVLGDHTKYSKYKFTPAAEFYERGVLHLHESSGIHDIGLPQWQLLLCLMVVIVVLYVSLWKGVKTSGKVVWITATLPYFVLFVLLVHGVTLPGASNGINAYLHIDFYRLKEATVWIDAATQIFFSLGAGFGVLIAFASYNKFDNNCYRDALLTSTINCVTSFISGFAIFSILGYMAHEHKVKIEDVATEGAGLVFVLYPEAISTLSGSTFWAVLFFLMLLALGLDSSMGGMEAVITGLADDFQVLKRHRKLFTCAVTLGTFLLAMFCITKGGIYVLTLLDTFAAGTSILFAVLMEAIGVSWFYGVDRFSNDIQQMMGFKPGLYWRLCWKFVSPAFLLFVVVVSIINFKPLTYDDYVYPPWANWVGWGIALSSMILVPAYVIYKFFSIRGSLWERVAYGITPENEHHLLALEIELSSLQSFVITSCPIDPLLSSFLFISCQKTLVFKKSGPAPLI

Sodium-dependent serotonin transporter, sequence (P31652 whole entry): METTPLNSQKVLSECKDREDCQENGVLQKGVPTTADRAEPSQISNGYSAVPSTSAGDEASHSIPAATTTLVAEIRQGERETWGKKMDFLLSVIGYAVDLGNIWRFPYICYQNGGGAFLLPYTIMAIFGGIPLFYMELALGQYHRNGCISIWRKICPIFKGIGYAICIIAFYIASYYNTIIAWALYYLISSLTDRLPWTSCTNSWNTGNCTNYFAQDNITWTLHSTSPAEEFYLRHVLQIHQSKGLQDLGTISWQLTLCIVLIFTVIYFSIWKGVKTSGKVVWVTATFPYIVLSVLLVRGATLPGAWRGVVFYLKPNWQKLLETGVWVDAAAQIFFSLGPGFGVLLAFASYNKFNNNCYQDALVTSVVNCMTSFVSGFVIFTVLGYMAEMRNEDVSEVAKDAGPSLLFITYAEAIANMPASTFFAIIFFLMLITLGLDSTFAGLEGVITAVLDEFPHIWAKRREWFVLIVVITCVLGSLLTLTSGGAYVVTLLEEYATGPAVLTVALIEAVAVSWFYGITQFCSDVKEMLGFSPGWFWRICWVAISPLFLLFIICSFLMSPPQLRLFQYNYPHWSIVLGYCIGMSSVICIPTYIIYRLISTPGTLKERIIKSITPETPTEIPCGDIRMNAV

Turning to `C1=NCC(CC2=Cc3ccccc3CC2)N1` (configuration not stated), the inhibition constant (Ki) in assay [1] is 100 nM; in assay [4], 39.8 nM; in assay [6] it was 50.1 nM. The “Log Ki” value in assay [2] is reported as -7; in assay [3], -6.4. In assay [5], this compound returned a negative logarithm of the KB (pKB) of 6.6.
As for `C1=NC[C@@H](C2C[C@@]23CCc2ccccc2C3)N1` (some centres not stated), the results for the inhibitory constant (Ki) in assay [1], in assay [4] and in assay [6] were 3.16 nM, 2 nM and 100 nM, respectively. The “Log Ki” value in assay [2] is -8.2; in assay [3], -6.3. Further, in assay [5], the negative logarithm of the KB (pKB) is 8.2.
With `Clc1cccc2ccc(CC3CN=CN3)cc12` (configuration not stated), the inhibition constant (Ki) in assay [1] is 25.1 nM; in assay [4], 31.6 nM; in assay [6], 20 nM. Further, the “Log Ki” value was -7.5 in assay [2] and -6.4 in assay [3]. Further, the pKB in assay [5] came out at 7.5.
`Clc1cccc2c1C=C(CC1CN=CN1)CC2` (configuration not stated): the Ki was 31.6 nM in assay [1], 20 nM in assay [4] and 50.1 nM in assay [6]. The entries for the “Log Ki” value in assay [2] and in assay [3] were -7.6 and -6.4, respectively. This compound came in with a negative-log KB (pKB) in assay [5] of 7.6.
As for `C1=NCC(Cc2cc3ccccc3o2)N1` (configuration not stated), the values for the Ki in assay [1], in assay [4] and in assay [6] were 20 nM, 1000 nM and 63.1 nM, respectively. Also, the “Log Ki” value in assay [2] is listed as -7.9; in assay [3], -5.6. The same compound came in with a pKB in assay [5] of 6.9.
On to `C1=NC[C@]2(CC[C@@H]3Cc4ccccc4C[C@H]3C2)N1` (relative stereo), for which the values for the Ki in assay [1], in assay [4] and in assay [6] were 1.26 nM, 15.8 nM and 200 nM, respectively. The figures for the “Log Ki” value in assay [2] and in assay [3] were -8 and -6.1, respectively. Moreover, in assay [5], the pKB is 8.2.
With `C1=NC[C@H](C[C@]23CCc4ccccc4C2C3)N1` (some centres not stated), the Ki in assay [1] is 63.1 nM; in assay [4], 50.1 nM; in assay [6], 794 nM. Also, the “Log Ki” value is -7.3 in assay [2] and -5.9 in assay [3]. The compound further returned a negative-log KB (pKB) in assay [5] of 6.8.

As a reminder, the Ki is the dissociation constant of the complex between target and ligand, obtained from inhibition or displacement. What is called pKB is the negative decadic logarithm of the KB, by convention in mol/L. Read a low pKB as a high KB.
